The target in assay [1] is T1, VIM-2 (Escherichia coli, UniProt Q5U7L7). In words: Inhibition of nitrocefin hydrolysis by VIM-2. It is filed as biochemical. The following applies: 2 nM VIM-2, 5 min preincubation at 30 °C, 50 μM nitrocefin. A digest of the protocol: (§1)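 Recombinant MBL lacking its signal peptide, made in E. coli BL21(DE3) as His-tagged protein, Ni-affinity purified and TEV-cleaved (>95% pure). 2 nM enzyme preincubated 5 min at 30 °C with varied test compound, or its NDM-1 hydrolysis product, or none. Buffer: 10 mM HEPES, 200 mM NaCl pH 7.5, 20 μM ZnSO4. Nitrocefin 50 μM final; initial rates at 495 nm over 300 s. IC50 curves fitted; triplicate.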

In assay [2] the target is T2, NDM-5 (Klebsiella pneumoniae, UniProt C7C422, M154L/V88L). As to the kind of experiment: Steady-state hydrolysis kinetics with purified NDM-5. It is filed as biochemical. The following applies: FDC hydrolysis by NDM-5, 30 °C, pH 7.5. A digest of the protocol: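 Purified enzyme in 10 mM HEPES, 200 mM NaCl pH 7.5 with 20 μM ZnSO4, at 30 °C. Initial velocities of substrate hydrolysis followed at 259 nm, Δε259 = −9430 M−1 cm−1, 0.1 cm path cuvette. kcat and KM derived from these initial-rate measurements.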

Assay [3] deals with T3, NDM-1 (Klebsiella pneumoniae, UniProt C7C422). In words: Steady-state hydrolysis kinetics and UV difference spectra with purified NDM-1. It is filed as biochemical. Particulars: for hydrolysis monitored by UV difference spectroscopy: NDM-1, 200 : 1 S : E ratio, 220 nm to 300 nm; for K M: substrate hydrolysis by NDM-1, 30 °C, 10 mM HEPES, 200 mM NaCl pH 7.5, 20 μM ZnSO4.
Assay [4] deals with T4, IMP-1 (Serratia marcescens, UniProt P52699). As to the kind of experiment: Inhibition of nitrocefin hydrolysis by IMP-1. Type of assay: biochemical. The following applies: 2 nM IMP-1, 5 min preincubation at 30 °C, 50 μM nitrocefin. The gist of the method: as §1
Assay [5] has as its system E. coli DH10B cells harboring the pMBLe blaIMP-1 plasmid. As to the kind of experiment: Broth microdilution MIC in ID-CAMHB, E. coli producing IMP-1. Type of assay: cell-based. Particulars: Escherichia coli, higher levels of IMP-1 (IPTG-induced). The gist of the method:
(§2)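 Broth microdilution per CLSI in iron-depleted cation-adjusted Mueller–Hinton broth. DH10B carries the MBL gene on pMBLe with its native signal peptide under an IPTG-inducible promoter; inoculum in broth with 0–200 μM IPTG, final 5 × 10^5 CFU mL−1. Incubation 37 °C, 18 h; mode of three independent experiments. Enzyme levels by anti-strep-tag II immunoblot of drug-free growth wells, DnaK loading control.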
(Dilution methods test growth across graded concentrations, often in twofold steps.)

A further assay deals with E. coli (blaNDM-5). The following applies: clinical E. coli before ten-fold increase in blaNDM-5 copy number; cited from earlier work.
For assay [6], the target named is T4, IMP-1. In words: Steady-state hydrolysis kinetics and UV difference spectra with purified IMP-1. Type of assay: biochemical. Particulars: for hydrolysis monitored by UV difference spectroscopy: IMP-1, 200 : 1 S : E ratio, 220 nm to 300 nm.
In assay [7] the target is T3, NDM-1. As to the kind of experiment: Inhibition of nitrocefin hydrolysis by NDM-1. It is filed as biochemical. Particulars: 2 nM NDM-1, 5 min preincubation at 30 °C, 50 μM nitrocefin. A digest of the protocol: as §1
For assay [8], the target named is T1, VIM-2. In words: Steady-state hydrolysis kinetics and UV difference spectra with purified VIM-2. Particulars: for hydrolysis monitored by UV difference spectroscopy: VIM-2, 200 : 1 S : E ratio, 220 nm to 300 nm.
The subject of assay [9] is E. coli DH10B cells harboring the pMBLe blaNDM-1 plasmid. As to the kind of experiment: Broth microdilution MIC in ID-CAMHB, E. coli producing NDM-1. Type of assay: cell-based. A digest of the protocol: as §2
In assay [10] the target is T4, IMP-1. Particulars: CAZ hydrolysis by IMP-1; cited from earlier work.
Assay [11] has as its target T2, NDM-5. The following applies: CAZ hydrolysis by NDM-5; cited from earlier work.
For assay [12], the target named is T1, VIM-2. The following applies: CAZ hydrolysis by VIM-2, cited from earlier work.

≈ marks a conversion by molar mass, not a printed value. Where two headings read alike, the source gives them in different places.

One may read the MIC as the least concentration at which growth counts as inhibited. As for `CC(C)(O/N=C(\C(=O)N[C@@H]1C(=O)N2C(C(=O)[O-])=C(C[N+]3(CCNC(=O)c4ccc(O)c(O)c4Cl)CCCC3)CS[C@H]12)c1csc(N)n1)C(=O)O` [FDC, cefiderocol], the “inhibition of nitrocefin hydrolysis activity” value is reported as “inhibited” on VIM-2 [1], “inhibited” against IMP-1 [4] and “largely unperturbed” at NDM-1 [7]. Further, the “K M” value at NDM-5 [2] is 405 ± 40 µM; on NDM-1 [3], 443 ± 59 µM; on IMP-1 [6] (FDC hydrolysis by IMP-1, 30 °C, pH 7.5), 300 ± 120 µM; on VIM-2 [8] (FDC hydrolysis by VIM-2, 30 °C, pH 7.5) it was 250 ± 80 µM. For the same compound, the k cat on NDM-5 [2] was determined as 75 ± 3 s⁻¹. In addition, the “hydrolysis monitored by UV difference spectroscopy” value at NDM-1 [3] is recorded as “efficiently hydrolyzes”; on IMP-1 [6] it was “negligible activity”; on VIM-2 [8], “negligible activity”. Moreover, the MIC was 0.06 µg/mL (≈ 0.0798 µM) in assay [5]; 2 µg/mL (≈ 2.66 µM) in the assay with E. coli (blaNDM-5); 0.5 µg/mL (≈ 0.665 µM) in assay [9] (Escherichia coli, ID-CAMHB, higher levels of NDM-1 (IPTG-induced)). Moreover, the “increase in MIC values” in assay [9] (E. coli laboratory strain, NDM-1 overproduction vs basal level) is recorded as 16 fold.
As for `CC(C)(O/N=C(\C(=O)N[C@@H]1C(=O)N2C(C(=O)[O-])=C(C[n+]3ccccc3)CS[C@H]12)c1csc(N)n1)C(=O)O` [CAZ, ceftazidime], the “K M” value on IMP-1 [10] is 44 ± 3 µM; on NDM-1 [3] it was 45 ± 12 µM; at NDM-5 [11], 86 ± 11 µM; at VIM-2 [12] (standard deviations <10%), 72 µM. Besides, the k cat on IMP-1 [10] was 8 ± 1 s⁻¹; at NDM-5 [11], 15 s⁻¹; on VIM-2 [12] (standard deviations <10%), 3.6 s⁻¹. Also, the “k cat /K M” value was 180000 M⁻¹ s⁻¹ on IMP-1 [10], 180000 M⁻¹ s⁻¹ on NDM-5 [11] and 50000 M⁻¹ s⁻¹ at VIM-2 [12]. Besides, the “hydrolysis monitored by UV difference spectroscopy” value at NDM-1 [3], on IMP-1 [6] and on VIM-2 [8] was “can turnover” each time.

Source of the values: paper PMC12152739 (Chemical Science, 2025).
